Laboratory results from ChEMBL document CHEMBL1146459, “Production of biologically active taxoids by a callus culture of Taxus cuspidata” (2004).

Columns and labels:
[1] = system: SNB-78; assay: Growth inhibition of human SNB78 cells after 48 hrs by SRB assay; type: functional; conditions: SNB-78, 48 h
[2] = system: A549; assay: Growth inhibition of human A549 cells after 48 hrs by SRB assay; type: functional; conditions: A549, 48 h
[3] = system: OVCAR-5; assay: Growth inhibition of human OVCAR5 cells after 48 hrs by SRB assay; type: functional; conditions: OVCAR-5, 48 h
[4] = system: NCI-H226; assay: Growth inhibition of human NCI-H226 cells after 48 hrs by SRB assay; type: functional; conditions: NCI-H226, 48 h
[5] = Reversal of multidrug resistance in human 2780AD cells assessed as [3H]vincristine accumulation at 0.1 ug/mL after 2 hrs relative to verapamil; type: functional, A2780 ADR
[6] = system: LOX IMVI; assay: Growth inhibition of human LOXIMVI cells after 48 hrs by SRB assay; type: functional
[7] = system: St-4; assay: Growth inhibition of human St-4 cells after 48 hrs by SRB assay; type: functional; conditions: St-4, 48 h
[8] = system: HT-29; assay: Growth inhibition of human HT-29 cells after 48 hrs by SRB assay; type: functional; conditions: HT-29, 48 h
[9] = system: PC-3; assay: Growth inhibition of human PC3 cells after 48 hrs by SRB assay; type: functional; conditions: PC-3, 48 h
[10] = system: KM12; assay: Growth inhibition of human KM12 cells after 48 hrs by SRB assay; type: functional; conditions: KM12, 48 h
[11] = system: HCC 2998; assay: Growth inhibition of human HCC2998 cells after 48 hrs by SRB assay; type: functional; conditions: HCC 2998, 48 h
[12] = system: DMS-114; assay: Growth inhibition of human DMS114 cells after 48 hrs by SRB assay; type: functional; conditions: DMS-114, 48 h
[13] = system: SK-OV-3; assay: Growth inhibition of human SKOV3 cells after 48 hrs by SRB assay; type: functional; conditions: SK-OV-3, 48 h
[14] = Reversal of multidrug resistance in human 2780AD cells assessed as [3H]vincristine accumulation at 10 ug/mL after 2 hrs relative to verapamil; type: functional, A2780 ADR
[15] = system: NCI-H23; assay: Growth inhibition of human NCI-H23 cells after 48 hrs by SRB assay; type: functional; conditions: NCI-H23, 48 h
[16] = system: DU-145; assay: Growth inhibition of human DU145 cells after 48 hrs by SRB assay; type: functional; conditions: DU-145, 48 h
[17] = system: MCF7; assay: Growth inhibition of human MCF7 cells after 48 hrs by SRB assay; type: functional; conditions: MCF7, 48 h
[18] = system: DMS-273; assay: Growth inhibition of human DMS273 cells after 48 hrs by SRB assay; type: functional; conditions: DMS-273, 48 h
[19] = Reversal of multidrug resistance in human 2780AD cells assessed as [3H]vincristine accumulation at 1 ug/mL after 2 hrs relative to control; type: functional, A2780 ADR
Method in brief: (§1)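 Multidrug-resistant human ovarian cancer 2780AD cells were exposed to taxoids at 0.1, 1 or 10 µg/mL. Radiolabelled vincristine accumulated in the cells was measured as dpm/well, using means of triplicate determinations. Results are expressed as % of vincristine accumulated relative to the control experiment. They were also scored on a seven-level index according to the range of relative accumulation.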

[20] = Reversal of multidrug resistance in human 2780AD cells assessed as [3H]vincristine accumulation at 10 ug/mL after 2 hrs relative to control; type: functional, A2780 ADR; method in brief: as §1
[21] = system: MKN-7; assay: Growth inhibition of human MKN7 cells after 48 hrs by SRB assay; type: functional; conditions: MKN-7, 48 h
[22] = Reversal of multidrug resistance in human 2780AD cells assessed as [3H]vincristine accumulation at 0.1 ug/mL after 2 hrs relative to control; type: functional, A2780 ADR; method in brief: as §1
[23] = read-out: LC50 (the source's name)
[24] = read-out: pLC50 (the source's name) (converted)

Compound: C=C1[C@@H](OC(C)=O)CC[C@@]2(C)C[C@H](OC(C)=O)C3=C(C)C[C@H](OC(=O)C(C)CC)[C@@H]([C@@H](OC(C)=O)[C@H]12)C3(C)C (some centres undefined)
- GI50 ([1]; read-out: GI50): 50 µM
- CC50 [1, 23]: > 100 µM
- TGI ([1]; read-out: TGI): > 100 µM
- GI50 ([1]; read-out: pGI50 (converted)): 50.1 µM
- TGI ([1]; read-out: pTGI (converted)): 100 µM
- GI50 ([2]; read-out: GI50): 30 µM
- CC50 [2, 23]: > 100 µM
- TGI ([2]; read-out: TGI): > 100 µM
- GI50 ([2]; read-out: pGI50 (converted)): 30.2 µM
- CC50 [2, 24]: 100 µM
- TGI ([2]; read-out: pTGI (converted)): 100 µM
- GI50 ([3]; read-out: GI50): 48 µM
- CC50 [3, 23]: > 100 µM
- TGI ([3]; read-out: TGI): > 100 µM
- GI50 ([3]; read-out: pGI50 (converted)): 47.9 µM
- TGI ([3]; read-out: pTGI (converted)): 100 µM
- GI50 ([4]; read-out: GI50): 32 µM
- CC50 [4, 23]: > 100 µM
- TGI ([4]; read-out: TGI): > 100 µM
- GI50 ([4]; read-out: pGI50 (converted)): 32.4 µM
- CC50 [4, 24]: 100 µM
- TGI ([4]; read-out: pTGI (converted)): 100 µM
- Activity [5]: 95%
- GI50 ([6]; read-out: GI50): 35 µM
- CC50 [6, 23]: > 100 µM
- TGI ([6]; read-out: TGI): > 100 µM
- GI50 ([6]; read-out: pGI50 (converted)): 34.7 µM
- CC50 [6, 24]: 100 µM
- TGI ([6]; read-out: pTGI (converted)): 100 µM
- GI50 ([7]; read-out: GI50): 33 µM
- CC50 [7, 23]: > 100 µM
- TGI ([7]; read-out: TGI): > 100 µM
- GI50 ([7]; read-out: pGI50 (converted)): 33.1 µM
- CC50 [7, 24]: 100 µM
- TGI ([7]; read-out: pTGI (converted)): 100 µM
- GI50 ([8]; read-out: GI50): 28 µM
- CC50 [8, 23]: > 100 µM
- TGI ([8]; read-out: TGI): > 100 µM
- GI50 ([8]; read-out: pGI50 (converted)): 27.5 µM
- CC50 ([8]; read-out: pLC50 (converted)): > 100 µM
- TGI ([8]; read-out: pTGI (converted)): 100 µM
- GI50 ([9]; read-out: GI50): 20 µM
- CC50 [9, 23]: > 100 µM
- TGI ([9]; read-out: TGI): > 100 µM
- GI50 ([9]; read-out: pGI50 (converted)): 20 µM
- TGI ([9]; read-out: pTGI (converted)): 100 µM
- GI50 ([10]; read-out: GI50): 42 µM
- CC50 [10, 23]: > 100 µM
- TGI ([10]; read-out: TGI): > 100 µM
- GI50 ([10]; read-out: pGI50 (converted)): 41.7 µM
- CC50 ([10]; read-out: pLC50 (converted)): > 100 µM
- TGI ([10]; read-out: pTGI (converted)): 100 µM
- GI50 ([11]; read-out: GI50): 27 µM
- CC50 [11, 23]: > 100 µM
- TGI ([11]; read-out: TGI): > 100 µM
- GI50 ([11]; read-out: pGI50 (converted)): 27.5 µM
- CC50 [11, 24]: 100 µM
- TGI ([11]; read-out: pTGI (converted)): 100 µM
- GI50 ([12]; read-out: GI50): 10 µM
- CC50 [12, 23]: > 100 µM
- TGI ([12]; read-out: TGI): 57 µM
- GI50 ([12]; read-out: pGI50 (converted)): 10 µM
- CC50 [12, 24]: 100 µM
- TGI ([12]; read-out: pTGI (converted)): 57.5 µM
- GI50 ([13]; read-out: GI50): 68 µM
- CC50 [13, 23]: > 100 µM
- TGI ([13]; read-out: TGI): > 100 µM
- GI50 ([13]; read-out: pGI50 (converted)): 69.2 µM
- CC50 [13, 24]: 100 µM
- TGI ([13]; read-out: pTGI (converted)): 100 µM
- Activity [14]: 132%
- GI50 ([15]; read-out: GI50): 23 µM
- CC50 [15, 23]: > 100 µM
- TGI ([15]; read-out: TGI): 69 µM
- GI50 ([15]; read-out: pGI50 (converted)): 22.9 µM
- CC50 [15, 24]: 100 µM
- TGI ([15]; read-out: pTGI (converted)): 69.2 µM
- GI50 ([16]; read-out: GI50): 33 µM
- CC50 [16, 23]: > 100 µM
- TGI ([16]; read-out: TGI): > 100 µM
- GI50 ([16]; read-out: pGI50 (converted)): 32.4 µM
- CC50 [16, 24]: 100 µM
- TGI ([16]; read-out: pTGI (converted)): 100 µM
- GI50 ([17]; read-out: GI50): 24 µM
- CC50 [17, 23]: > 100 µM
- TGI ([17]; read-out: TGI): 93 µM
- GI50 ([17]; read-out: pGI50 (converted)): 24 µM
- CC50 ([17]; read-out: pLC50 (converted)): > 100 µM
- TGI ([17]; read-out: pTGI (converted)): 93.3 µM
- GI50 ([18]; read-out: GI50): 22 µM
- CC50 [18, 23]: > 100 µM
- TGI ([18]; read-out: TGI): > 100 µM
- GI50 ([18]; read-out: pGI50 (converted)): 22.4 µM
- CC50 [18, 24]: 100 µM
- TGI ([18]; read-out: pTGI (converted)): 100 µM
- Activity [19]: 256%
- Activity [20]: 701%
- GI50 ([21]; read-out: GI50): 18 µM
- CC50 [21, 23]: > 100 µM
- TGI ([21]; read-out: TGI): 93 µM
- GI50 ([21]; read-out: pGI50 (converted)): 18.2 µM
- CC50 [21, 24]: 100 µM
- TGI ([21]; read-out: pTGI (converted)): 93.3 µM
- Activity [22]: 111%
